Like-named read-outs stand apart in the source and are kept apart here.
Legend:
HSV-1 = test: Virus-induced cytopathicity, HSV-1; type: cell-based, herpes simplex virus type 1; conditions: read-out: Antiviral activity EC50 HSV-1; Table 4; HEL cells
HSV-2 = test: Virus-induced cytopathicity, HSV-2; type: cell-based, herpes simplex virus type 2; conditions: read-out: Antiviral activity EC50 HSV-2
HSV-1 TK– = test: Virus-induced cytopathicity, TK– HSV-1 KOS ACVr in HEL cells; type: cell-based, herpes simplex virus type 1; conditions: read-out: Antiviral activity EC50 HSV-1 TK–
Vaccinia virus = test: microbe, parasite or virus in culture; type: cell-based; conditions: for EC50: read-out: Antiviral activity EC50 Vaccinia virus
HEL cells [1] = test: Cytotoxicity, alteration of cell morphology; type: cell-based, human
herpesviruses = test: organism not typed; type: cell-based
HCMV DNA pol = target: T1, HCMV DNA pol (Human cytomegalovirus, UniProt P08546); test: DNA polymerase inhibition, HCMV DNA pol; type: biochemical; conditions: calf thymus DNA
T1 sequence (P08546 1-1242): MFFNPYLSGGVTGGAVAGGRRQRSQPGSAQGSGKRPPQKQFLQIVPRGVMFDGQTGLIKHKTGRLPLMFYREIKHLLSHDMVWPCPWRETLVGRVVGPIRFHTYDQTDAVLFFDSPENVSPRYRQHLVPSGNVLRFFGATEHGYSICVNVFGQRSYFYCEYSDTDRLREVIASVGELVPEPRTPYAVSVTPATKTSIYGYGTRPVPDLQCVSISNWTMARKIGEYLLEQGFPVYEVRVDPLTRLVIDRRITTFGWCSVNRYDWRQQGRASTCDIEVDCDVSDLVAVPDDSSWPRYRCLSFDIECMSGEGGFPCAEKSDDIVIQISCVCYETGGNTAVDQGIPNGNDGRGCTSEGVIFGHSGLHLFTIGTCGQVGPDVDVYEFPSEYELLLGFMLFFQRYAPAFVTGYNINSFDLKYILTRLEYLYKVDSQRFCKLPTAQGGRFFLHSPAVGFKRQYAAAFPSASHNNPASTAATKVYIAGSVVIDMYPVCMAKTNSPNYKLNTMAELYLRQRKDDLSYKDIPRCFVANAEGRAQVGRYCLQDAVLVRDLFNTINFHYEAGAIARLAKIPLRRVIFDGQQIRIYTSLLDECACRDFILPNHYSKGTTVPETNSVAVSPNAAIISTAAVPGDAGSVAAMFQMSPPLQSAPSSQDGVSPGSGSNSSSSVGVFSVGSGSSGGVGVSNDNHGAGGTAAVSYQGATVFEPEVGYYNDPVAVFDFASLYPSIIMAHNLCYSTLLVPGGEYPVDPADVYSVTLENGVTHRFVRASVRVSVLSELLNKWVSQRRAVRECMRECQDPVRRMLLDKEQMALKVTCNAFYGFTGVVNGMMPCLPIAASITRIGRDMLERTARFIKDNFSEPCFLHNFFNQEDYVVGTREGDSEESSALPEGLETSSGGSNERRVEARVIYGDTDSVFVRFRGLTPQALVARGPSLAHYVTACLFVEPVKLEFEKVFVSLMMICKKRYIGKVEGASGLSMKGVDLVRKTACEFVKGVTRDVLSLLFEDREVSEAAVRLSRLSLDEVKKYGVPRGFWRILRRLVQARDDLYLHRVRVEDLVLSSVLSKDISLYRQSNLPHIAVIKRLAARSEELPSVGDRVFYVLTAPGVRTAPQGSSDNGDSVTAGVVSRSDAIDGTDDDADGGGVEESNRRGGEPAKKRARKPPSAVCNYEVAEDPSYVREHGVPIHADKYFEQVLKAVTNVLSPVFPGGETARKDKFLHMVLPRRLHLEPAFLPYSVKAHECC
Procedure, shortened: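 Recombinant or source enzyme not specified. HCMV DNA polymerase reaction uses activated calf thymus DNA as template/primer, 100 uM of each of three unlabeled dNTPs, and 0.5 uM rate-limiting tritium-labeled dNTP ([3H]dGTP or [3H]dTTP, as competitive substrate). The diphosphate form of the test compound is added in serial dilutions, up to 100 uM.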

[2] = Cytostatic activity, inhibition of cell growth; type: cell-based, human; conditions: human, HEL cells, Cytotoxicity Cell growth (CC50), Table 3
TK+ VZV OKA strain = type: cell-based, varicella-zoster virus
TK– VZV 07-1 strain = type: cell-based, varicella-zoster virus
HCMV AD-169 strain = test: Virus-induced cytopathic effect, HCMV AD-169 strain in HEL cells; type: cell-based, human cytomegalovirus
HCMV Davis strain = test: Virus-induced cytopathic effect, HCMV Davis strain in HEL cells; type: cell-based, human cytomegalovirus
HSV = test: Antiviral activity against HSV; type: cell-based, herpes simplex virus; conditions: HEL
HSV-1 mutant viruses = type: cell-based, herpes simplex virus type 1; conditions: Figure 2
Procedure, shortened: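 HSV-1 TK and DNA polymerase mutants were derived from the reference KOS strain and tested by CPE reduction. Confluent HEL cultures in 96-well plates were infected and incubated with varying test compound concentrations. Cytopathicity was scored once it was complete in untreated infected controls. […] Fold-resistance is EC50 mutant divided by EC50 wild-type KOS. Reference antiherpetic drugs were run alongside.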

HEL cells [3] = test: Cytostatic activity, inhibition of cell growth; type: cell-based, human
DNA pol α = target: T2, DNA pol α (Homo sapiens, UniProt P09884); test: DNA polymerase inhibition, DNA pol α; type: biochemical; conditions: read-out: IC50 DNA pol α dGTP; calf thymus DNA, radiolabeled [3H]dGTP
T2 sequence (P09884 1-1462): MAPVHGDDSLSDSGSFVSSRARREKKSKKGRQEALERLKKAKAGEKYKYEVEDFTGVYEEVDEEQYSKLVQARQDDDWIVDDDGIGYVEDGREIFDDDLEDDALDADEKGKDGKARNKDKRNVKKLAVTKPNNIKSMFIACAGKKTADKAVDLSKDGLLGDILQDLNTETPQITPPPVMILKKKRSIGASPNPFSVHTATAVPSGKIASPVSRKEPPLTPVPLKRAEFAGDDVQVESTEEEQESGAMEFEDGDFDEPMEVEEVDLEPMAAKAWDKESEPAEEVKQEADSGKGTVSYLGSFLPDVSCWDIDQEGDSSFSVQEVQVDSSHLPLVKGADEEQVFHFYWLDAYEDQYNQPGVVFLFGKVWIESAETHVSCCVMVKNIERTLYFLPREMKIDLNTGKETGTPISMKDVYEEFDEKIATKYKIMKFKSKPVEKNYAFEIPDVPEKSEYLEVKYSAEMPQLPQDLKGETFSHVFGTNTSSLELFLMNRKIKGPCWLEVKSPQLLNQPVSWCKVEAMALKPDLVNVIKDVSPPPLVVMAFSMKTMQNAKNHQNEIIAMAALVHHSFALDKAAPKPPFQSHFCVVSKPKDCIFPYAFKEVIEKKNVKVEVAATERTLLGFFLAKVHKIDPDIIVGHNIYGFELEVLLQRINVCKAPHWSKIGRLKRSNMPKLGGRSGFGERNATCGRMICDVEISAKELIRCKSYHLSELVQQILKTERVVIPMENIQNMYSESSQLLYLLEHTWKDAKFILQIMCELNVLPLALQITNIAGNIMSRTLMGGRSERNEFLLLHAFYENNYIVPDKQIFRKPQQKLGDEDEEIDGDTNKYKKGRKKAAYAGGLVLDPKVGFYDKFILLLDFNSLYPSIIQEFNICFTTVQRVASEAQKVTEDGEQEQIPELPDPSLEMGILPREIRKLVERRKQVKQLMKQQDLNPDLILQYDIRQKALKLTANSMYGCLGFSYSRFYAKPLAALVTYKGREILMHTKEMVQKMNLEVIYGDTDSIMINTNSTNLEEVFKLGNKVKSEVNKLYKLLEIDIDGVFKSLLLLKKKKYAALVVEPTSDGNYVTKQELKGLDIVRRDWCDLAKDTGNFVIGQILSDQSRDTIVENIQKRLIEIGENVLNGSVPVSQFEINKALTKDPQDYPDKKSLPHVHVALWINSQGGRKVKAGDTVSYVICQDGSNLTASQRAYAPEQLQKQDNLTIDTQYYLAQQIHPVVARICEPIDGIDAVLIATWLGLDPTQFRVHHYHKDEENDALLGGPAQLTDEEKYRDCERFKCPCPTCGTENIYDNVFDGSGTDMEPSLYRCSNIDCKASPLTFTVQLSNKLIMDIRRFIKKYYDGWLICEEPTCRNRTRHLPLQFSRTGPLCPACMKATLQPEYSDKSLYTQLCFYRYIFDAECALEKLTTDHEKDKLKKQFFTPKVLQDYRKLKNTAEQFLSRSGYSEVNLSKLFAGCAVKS

DNA pol β = DNA pol β (Homo sapiens, UniProt P06746); test: DNA polymerase inhibition, DNA pol β; type: biochemical; conditions: read-out: IC50 DNA pol β dGTP; calf thymus DNA, radiolabeled [3H]dGTP

Which EC50 (HSV-1) does the source give for “4,4,5,5,6,6,7,7,8,8,9,9,10,10,11,11,11-Heptadecafluoroundecyl hydrogen ((2–(2,6-dioxo-1,2,3,6-tetrahydro-9H-purin-9-yl)ethoxy)methyl)phosphonate [Compound 19]” here?
Its EC50 is over 100 µM.

And the EC50 (HSV-2; Table 4, HEL cells)?
The EC50 was over 100 µM.

And the EC50 (HSV-1 TK–; Table 4, HEL cells)?
The EC50 was over 100 µM.

What about the EC50 (Vaccinia virus) of the same molecule?
Its EC50 is over 100 µM.

What about the “Cytotoxicity Cell morphology (MCC)” value (HEL cells [1]; Table 3) of the same molecule?
Its value is at least 100 μM.

What about the “Cytotoxicity Cell morphology (MCC)” value (HEL cells [1]; Table 4) of the same molecule?
Its value is over 100 μM.

What about the “anti-herpesvirus activity (in words)” value (herpesviruses) of the same molecule?
Its value is “did not display any potent anti-herpesvirus activity”.

With `Nc1nc2c(ncn2COCCOP(=O)(O)OP(=O)(O)OP(=O)(O)O)c(=O)[nH]1` [ACV-TP, acyclovir triphosphate] as the molecule, how does the IC50 (HCMV DNA pol; IC50 HCMV DNA pol dGTP, radiolabeled [3H]dGTP) read?
The IC50 was 0.77 ± 0.04 µM.

For `O=c1[nH]c(=O)n([C@H]2C[C@H](O)[C@@H](CO)O2)cc1/C=C/Br` [Brivudin, brivudin, reference compound], which EC50 (HSV-2; Human alphaherpesvirus 2, HEL) is on record?
Its EC50 is 112 ± 37 µM.

What about the EC50 (HSV-1 TK–) of the same molecule?
The EC50 was 50 µM.

What about the “Cytotoxicity Cell morphology (MCC)” value (HEL cells [1]; Table 1) of the same molecule?
The value was over 300 μM.

And the “Cytotoxicity Cell morphology (MCC)” value (HEL cells [1]; Table 2)?
The value was over 250 μM.

And the “Cytotoxicity Cell morphology (MCC)” value (HEL cells [1]; Table 3)?
Its value is at least 300 μM.

And the CC50 at 3 days [2]?
The CC50 at 3 days was 168 ± 41 µM.

With `O=c1[nH]c(=O)c2ncn(CCOCP(=O)(O)O)c2[nH]1` [Compound 4, ((2–(2,6-Dioxo-1,2,3,6-tetrahydro-9H-purin-9-yl)ethoxy)methyl)phosphonic acid] as the molecule, how does the “selectivity index (ratio CC50/EC50)” value (TK+ VZV OKA strain) read?
Its value is 42.

And the “selectivity index (ratio CC50/EC50)” value (TK– VZV 07-1 strain)?
Its value is 24.

What about the “selectivity index (ratio CC50/EC50)” value (HCMV AD-169 strain) of the same molecule?
The value was 11.

And the “selectivity index (ratio CC50/EC50)” value (HCMV Davis strain)?
The value was 13.

And the “Antiviral activity EC50 Vaccinia virus” value (Vaccinia virus)?
The value was “lacked activity”.

What about the EC50 (Vaccinia virus; Orthopoxvirus vaccinia, HEL) of the same molecule?
Its EC50 is over 345 µM.

And the “Cytotoxicity Cell morphology (MCC)” value (HEL cells [1]; Table 1)?
Its value is over 345 μM.

And the EC50 (HSV; read-out: EC50 values, replication of HSV-1, HSV-2 and TK-HSV-1 (range))?
The EC50 was 16 to 39 µM.

What about the “anti-herpesvirus activity (in words)” value (herpesviruses) of the same molecule?
Its value is “able to inhibit the replication of herpesviruses”.

What about the EC50 (herpesviruses; HEL, read-out: EC50 values against VZV, HCMV, HSV-1, and HSV-2 (range)) of the same molecule?
Its EC50 is 2.6 to 25.6 µM.

And the “change of EC50 for DNA polymerase mutant viruses” value (HSV-1 mutant viruses; HSV-1 DNA polymerase mutants, same magnitude as adefovir)?
Its value is “increase in the EC50”.

What about the “activity against viruses bearing mutations in the viral TK” value (HSV-1 mutant viruses; HSV-1 TK mutants) of the same molecule?
Its value is “remained active”.

With `CCCCCCCCCCCCCCCCOCCCOP(=O)(O)COCCn1cnc2c(=O)[nH]c(=O)[nH]c21` [Compound 18, 3-(Hexadecyloxy)propyl hydrogen ((2–(2,6-dioxo-1,2,3,6-tetrahydro-9H-purin-9-yl)ethoxy)methyl)phosphonate] as the molecule, how does the EC50 (Vaccinia virus; Orthopoxvirus vaccinia, HEL) read?
Its EC50 is over 100 µM.

What about the “Cytotoxicity Cell morphology (MCC)” value (HEL cells [1]; Table 3) of the same molecule?
The value was 100 μM.

And the “Cytotoxicity Cell morphology (MCC)” value (HEL cells [1]; Table 4)?
Its value is over 100 μM.

What about the “increase in cytostatic activity versus parent compound 4” value (HEL cells [3]) of the same molecule?
Its value is 11 fold.

What about the EC50 (HSV; read-out: EC50 values against HSV-1 and HSV-2 (range)) of the same molecule?
Its EC50 is 1.8 to 4 µM.

Which IC50 (HCMV DNA pol; read-out: IC50 HCMV DNA pol dGTP, radiolabeled [3H]dGTP) does the source give for `O=C(O)P(=O)(O)O` [PFA pyrophosphate] here?
Its IC50 is 7 ± 0.7 µM.

What about the IC50 (HCMV DNA pol; read-out: IC50 HCMV DNA pol dTTP, radiolabeled [3H]dTTP) of the same molecule?
The IC50 was 9.4 ± 6 µM.

What about the IC50 (DNA pol α) of the same molecule?
Its IC50 is 56 ± 12 µM.

And the IC50 (DNA pol β)?
Its IC50 is over 100 µM.

Source: publication PMC6287304 (Antiviral Chemistry & Chemotherapy, 2018)
